From PubChem
TMEM16A act = TMEM16A chloride channel activators or potentiators, primary screen, cell-based, HTS | Anoctamin-1 (Mus musculus), Q8BHY3 | HEK293 TMEM16A/YFP-H148Q/I152L, iodide quench fluorescence; active compounds read low | B-score at 10 µM | 340,000 tested, 0.3% active | AID 623877, 2012;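 active means fluorescence-ratio B-score plate-corrected deviation score at least 3 library SD below zero, with starting fluorescence score within 5 deviations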;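 further: channel opened by trigger with iodide after compound preincubation; score built on the fluorescence ratio of max minus min over baseline; more negative score means more quench and so TMEM16A activation or potentiation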
ANO1 block = TMEM16A chloride channel inhibitors, primary screen, cell-based, HTS | Anoctamin-1 (Mus musculus), Q8BHY3 | HEK293 TMEM16A/YFP iodide influx fluorescence, ionomycin | normalized B-score (activity score, 25-100; higher = stronger inhibition) at 10 µM | 310,000 tested, 1.2% active | AID 588511, 2011;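 active means ratio plate-corrected score three or more library SD toward inhibition, starting fluorescence score within five deviations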;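 further: score derived from kinetic fluorescence span divided by baseline fluorescence per well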
VIM-2 inh = VIM-2 metallo-beta-lactamase inhibitors, primary screen, biochemical, epi-absorbance readout, Pseudomonas aeruginosa enzyme | AID 1527, 2009 | 290,000 tested, 0.89% active | purified VIM-2, nitrocefin hydrolysis, epi-absorbance fluorescence | inhibition, % at 5.6 µM;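 active means inhibition above the mean of all tested compounds plus 3 SD, cutoff set per screening run, cut at about 7.5% in these data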;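 further: red hydrolysis product quenches plate fluorescence so inhibitors raise well fluorescence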
CHT block = inhibitors of human choline transporter CHT | High affinity choline transporter 1 (Homo sapiens), Q9GZV3 | CHT-expressing cells, membrane potential dye, choline response; active compounds read low | B-score at 10 µM | 310,000 tested, 0.86% active;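 active means B-score over 3 SD under the library average, and starting fluorescence ratio not unusually high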;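 further: choline stimulus applied at its EC90 after an EC20 pre-addition; B-score computed on integrated fluorescence ratio after choline addition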
CHT allo act = CHT positive allosteric modulators, primary screen, cell-based, membrane potential dye, choline EC20; CHT-expressing cells; active compounds read high; LV-AA mutant CHT in HEK293 cells; B-score at 10 µM; 310,000 tested, 0.49% active; AID 488977, 2010;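 active means initial fluorescence not abnormally high and integrated response B-score, plate-corrected, over 3 SD above library mean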
IMP-1 inh-1 = IMP-1 metallo-beta-lactamase inhibitors, primary screen, biochemical, epi-absorbance readout, Pseudomonas aeruginosa enzyme; 290,000 tested, 0.45% active; inhibition, % at 5.6 µM; purified IMP-1, nitrocefin hydrolysis, epi-absorbance fluorescence;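 active means inhibition above the mean plus 3 SD of all compounds in the same screening run, cut at about 4.5% in these data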
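System – purified recombinant IMP-1 beta-lactamase · Input – IMP-1 dispensed at 0.2 nM · Timing – 15 min preincubation plus 25 min reaction at 25 °C · Signal – Epi-absorbance fluorescence, 480 nm excitation, 530 nm emission · Measure – percent IMP-1 inhibition derived from blank-referenced optical density · Controls – Enzyme-plus-DMSO low control, enzyme-free DMSO high control · Replication – singlicate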
IMP-1 inh-2 = IMP-1 metallo-beta-lactamase inhibitors, confirmation, selectivity assay for selective VIM-2 inhibitor project, biochemical, epi-absorbance readout, triplicate. shares compounds with VIM-2 inh. purified IMP-1, nitrocefin hydrolysis, epi-absorbance fluorescence. inhibition, % at 5.6 µM. 1,300 tested, under 10 active. AID 1856, 2009; call rule not given here
VIM-2 FRET inh = VIM-2 inhibitors in FRET format, confirmation, artefact control for selective VIM-2 inhibitor project, biochemical, epi-absorbance artifact exclusion; shares compounds with VIM-2 inh; purified VIM-2, CCF2 FRET substrate hydrolysis; inhibition, % at 5.6 µM; 1,300 tested, 23% active; AID 1857, 2009;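 active means inhibition above the mean of all tested compounds plus 3 SD, cut at about 19% in these data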
TEM-1 inh = TEM-1 serine beta-lactamase inhibitors, counter-screen for VIM-2 inhibitor project, biochemical, epi-absorbance, HTS; shares compounds with VIM-2 inh; Purified TEM-1, nitrocefin hydrolysis, epi-absorbance fluorescence; inhibition, % at 5.6 µM; 1,300 tested, 3% active; AID 1866, 2009;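 active means inhibition above that campaign's mean inhibition plus 3 SD, cut at about 0.46% in these data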
Target sequence (P62593 whole entry, looked up): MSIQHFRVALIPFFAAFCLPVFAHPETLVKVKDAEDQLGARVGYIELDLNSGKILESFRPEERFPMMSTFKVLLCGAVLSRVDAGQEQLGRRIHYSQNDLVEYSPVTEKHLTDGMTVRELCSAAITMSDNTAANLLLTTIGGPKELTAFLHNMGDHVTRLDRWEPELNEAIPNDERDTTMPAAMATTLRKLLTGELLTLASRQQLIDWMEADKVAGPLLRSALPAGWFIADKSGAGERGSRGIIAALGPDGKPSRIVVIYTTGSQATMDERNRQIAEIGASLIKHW
VIM-2 inh conf = VIM-2 metallo-beta-lactamase inhibitors, confirmation, biochemical, epi-absorbance, hits shared with IMP-1 screen. shares compounds with VIM-2 inh. inhibition, % at 5.6 µM. 1,300 tested, 96% active. AID 2187, 2009. purified VIM-2, nitrocefin hydrolysis;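 active means inhibition of the VIM-2 beta-lactamase enzyme above about 11% from the earlier first-round screen, limit read from the data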
Numbers stand for hits. Hits are enriched below; roughly 3.4% of the tested compounds scored in any of these assays.

How did CCN1CCN(CCNC(=O)c2cc(Cl)c(NC(=O)C3=C(C)OCCS3)cc2OC)CC1 do in these assays?
TMEM16A act: inactive; ANO1 block: inactive; VIM-2 inh: 24; CHT block: inactive; CHT allo act: inactive; IMP-1 inh-1: inactive; IMP-1 inh-2: inactive; VIM-2 FRET inh: inactive; TEM-1 inh: inactive; VIM-2 inh conf: 33

Results for NC(=O)C1(Nc2ccc(-c3ccc(Br)cc3)cc2)CCCC1 ?
TMEM16A act: inactive

Results for CCC(C)NC(=O)c1cc(Cl)c(NC(=O)C2=C(C)OCCS2)cc1OC (stereo unspecified) ?
TMEM16A act: inactive; ANO1 block: inactive; VIM-2 inh: inactive; CHT block: inactive; CHT allo act: inactive; IMP-1 inh-1: inactive

How did COc1ccccc1-n1c(CNC(=O)c2cccc([N+](=O)[O-])c2C)n[nH]c1=S do in these assays?
TMEM16A act: inactive; ANO1 block: inactive; VIM-2 inh: inactive; CHT block: inactive; CHT allo act: inactive; IMP-1 inh-1: inactive

How did CCC(C)Nc1cc(C)c(C#N)c2nc3ccccc3n12 (stereo unspecified) do in these assays?
TMEM16A act: inactive; ANO1 block: inactive; VIM-2 inh: 28; CHT block: inactive; CHT allo act: inactive; IMP-1 inh-1: inactive; IMP-1 inh-2: inactive; VIM-2 FRET inh: inactive; TEM-1 inh: inactive; VIM-2 inh conf: 38

What do the screens show for `O=[N+]([O-])c1ccccc1/C=N/n1c(C2CCCCC2)n[nH]c1=S`?
TMEM16A act: inactive; ANO1 block: inactive; VIM-2 inh: inactive; CHT block: inactive; CHT allo act: inactive; IMP-1 inh-1: inactive

Results for Nc1nc(-c2ccccc2)ns1 ?
TMEM16A act: inactive

Results for Cc1cc(=O)oc2cc(OCC(=O)NCCN3CCOCC3)c(Cl)cc12 ?
TMEM16A act: inactive; ANO1 block: inactive; VIM-2 inh: inactive; CHT block: inactive; CHT allo act: inactive; IMP-1 inh-1: inactive

Results for CCOCCCNC(=O)c1cc2c(=O)n3cccc(C)c3nc2s1 ?
TMEM16A act: inactive; ANO1 block: inactive; VIM-2 inh: 16.4; CHT block: inactive; CHT allo act: inactive; IMP-1 inh-1: inactive; IMP-1 inh-2: inactive; VIM-2 FRET inh: inactive; TEM-1 inh: inactive; VIM-2 inh conf: 30.8

Results for O=C(COc1cc2oc(=O)c3c(c2cc1Cl)CCC3)NCCN1CCOCC1 ?
TMEM16A act: inactive; ANO1 block: inactive; VIM-2 inh: 23; CHT block: inactive; CHT allo act: inactive; IMP-1 inh-1: inactive; IMP-1 inh-2: inactive; VIM-2 FRET inh: inactive; TEM-1 inh: inactive; VIM-2 inh conf: 30

How did COc1ccccc1C(=O)Nn1c(C)nc2ccccc2c1=O do in these assays?
TMEM16A act: inactive; ANO1 block: inactive; VIM-2 inh: inactive; CHT block: inactive; CHT allo act: inactive; IMP-1 inh-1: inactive

Results for Cc1c(N(C)S(=O)(=O)c2ccc(Cl)c(C(=O)N3CCC(C(N)=O)CC3)c2)c(=O)n(-c2ccccc2)n1C ?
TMEM16A act: inactive; ANO1 block: inactive; CHT block: inactive; CHT allo act: inactive

Results for CCS(=O)(=O)C1=NSC2=NC(=O)/C(=C\c3ccc(OC(=O)c4ccco4)cc3)C(=N)N21 ?
TMEM16A act: inactive; ANO1 block: inactive; VIM-2 inh: inactive; CHT block: inactive; CHT allo act: inactive; IMP-1 inh-1: inactive

Results for Cc1ccc2c(c1)c1nnc(SCC(=O)NC3CC3)nc1n2C ?
TMEM16A act: inactive; ANO1 block: inactive; VIM-2 inh: 16.6; CHT block: inactive; CHT allo act: inactive; IMP-1 inh-1: inactive; IMP-1 inh-2: inactive; VIM-2 FRET inh: inactive; TEM-1 inh: inactive; VIM-2 inh conf: 27.9

How did Cc1nn(-c2ccc(F)cc2)c(Cl)c1C(=O)NCC1CCCO1 (stereo unspecified) do in these assays?
TMEM16A act: inactive

What do the screens show for `CCCCn1c(-c2nn(C)c(C)c2Cl)n[nH]c1=S`?
TMEM16A act: inactive; ANO1 block: inactive; VIM-2 inh: 35.5; CHT block: inactive; CHT allo act: inactive; IMP-1 inh-1: inactive; IMP-1 inh-2: inactive; VIM-2 FRET inh: 65.8; TEM-1 inh: inactive; VIM-2 inh conf: 46.4

How did CC(Oc1cc2oc(=O)c3c(c2cc1Cl)CCC3)C(=O)NCCN1CCOCC1 (stereo unspecified) do in these assays?
TMEM16A act: inactive; ANO1 block: inactive; VIM-2 inh: 13; CHT block: inactive; CHT allo act: inactive; IMP-1 inh-1: inactive; IMP-1 inh-2: inactive; VIM-2 FRET inh: inactive; TEM-1 inh: inactive; VIM-2 inh conf: 23

What do the screens show for `O=C(O)c1ccccc1Sc1ncnc2sc3c(c12)CCC3`?
TMEM16A act: inactive; ANO1 block: inactive; VIM-2 inh: 29.2; CHT block: inactive; CHT allo act: inactive; IMP-1 inh-1: inactive; IMP-1 inh-2: inactive; VIM-2 FRET inh: 60.7; TEM-1 inh: inactive; VIM-2 inh conf: 37.2

What do the screens show for `CCOC(=O)c1c(-c2ccc(-c3ccccc3)cc2)csc1NC(=O)CNCCN(C)C`?
TMEM16A act: inactive; ANO1 block: inactive; VIM-2 inh: 17; CHT block: inactive; CHT allo act: inactive; IMP-1 inh-1: inactive; IMP-1 inh-2: inactive; VIM-2 FRET inh: inactive; TEM-1 inh: inactive; VIM-2 inh conf: 27

How did CCCn1c2ccc(C)cc2c2nnc(SCCN3CCCCC3)nc21 do in these assays?
TMEM16A act: inactive; VIM-2 inh: 22.1; IMP-1 inh-1: inactive; IMP-1 inh-2: inactive; VIM-2 FRET inh: inactive; TEM-1 inh: inactive; VIM-2 inh conf: 21.4

How did c1ccc2nc(-c3ccc(-n4ccnc4)cc3)ccc2c1 do in these assays?
TMEM16A act: inactive; ANO1 block: inactive; VIM-2 inh: 38; CHT block: inactive; CHT allo act: inactive; IMP-1 inh-1: inactive; IMP-1 inh-2: inactive; VIM-2 FRET inh: inactive; TEM-1 inh: inactive; VIM-2 inh conf: 47
